Assays:
mouse Abcg2 = target: T1, mouse Abcg2 (Mus musculus, UniProt Q7TMS5); experiment: Transepithelial transport across MDCKII monolayers over-expressing mouse Abcg2; type: in vitro ADME
T1 sequence (Q7TMS5 1-657): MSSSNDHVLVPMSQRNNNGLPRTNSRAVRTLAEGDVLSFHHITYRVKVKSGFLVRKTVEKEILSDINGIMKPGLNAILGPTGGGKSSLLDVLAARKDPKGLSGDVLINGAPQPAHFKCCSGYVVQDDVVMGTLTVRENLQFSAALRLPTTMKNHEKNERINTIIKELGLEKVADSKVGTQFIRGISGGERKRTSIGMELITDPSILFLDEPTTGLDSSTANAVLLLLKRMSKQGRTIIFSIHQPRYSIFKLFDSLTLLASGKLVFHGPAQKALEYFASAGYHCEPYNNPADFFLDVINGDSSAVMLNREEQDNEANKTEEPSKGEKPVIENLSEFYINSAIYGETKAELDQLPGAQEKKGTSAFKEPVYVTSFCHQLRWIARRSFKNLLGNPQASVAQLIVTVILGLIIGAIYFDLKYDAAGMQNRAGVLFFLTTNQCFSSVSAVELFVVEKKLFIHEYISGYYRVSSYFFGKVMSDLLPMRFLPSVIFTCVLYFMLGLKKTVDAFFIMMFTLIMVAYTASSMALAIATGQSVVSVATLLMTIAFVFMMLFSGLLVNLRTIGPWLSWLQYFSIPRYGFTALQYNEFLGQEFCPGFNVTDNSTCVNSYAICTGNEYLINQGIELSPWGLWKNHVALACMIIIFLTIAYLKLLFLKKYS

ABCG2 = target: T2, ABCG2 (Mus musculus, UniProt Q7TMS5); type: in vivo; details: Ko143 0, 1, 3 and 10 mg-kg^−1 i.p., 20 min prior to URB937 25 mg-kg^−1 s.c., ex vivo 1 h after URB937
T2 sequence (Q7TMS5 1-657): T1 sequence (Q7TMS5 1-657)

FAAH [1] = target: T3, FAAH (Mus musculus, UniProt O08914); details: cited from earlier work
T3 sequence (O08914 1-579): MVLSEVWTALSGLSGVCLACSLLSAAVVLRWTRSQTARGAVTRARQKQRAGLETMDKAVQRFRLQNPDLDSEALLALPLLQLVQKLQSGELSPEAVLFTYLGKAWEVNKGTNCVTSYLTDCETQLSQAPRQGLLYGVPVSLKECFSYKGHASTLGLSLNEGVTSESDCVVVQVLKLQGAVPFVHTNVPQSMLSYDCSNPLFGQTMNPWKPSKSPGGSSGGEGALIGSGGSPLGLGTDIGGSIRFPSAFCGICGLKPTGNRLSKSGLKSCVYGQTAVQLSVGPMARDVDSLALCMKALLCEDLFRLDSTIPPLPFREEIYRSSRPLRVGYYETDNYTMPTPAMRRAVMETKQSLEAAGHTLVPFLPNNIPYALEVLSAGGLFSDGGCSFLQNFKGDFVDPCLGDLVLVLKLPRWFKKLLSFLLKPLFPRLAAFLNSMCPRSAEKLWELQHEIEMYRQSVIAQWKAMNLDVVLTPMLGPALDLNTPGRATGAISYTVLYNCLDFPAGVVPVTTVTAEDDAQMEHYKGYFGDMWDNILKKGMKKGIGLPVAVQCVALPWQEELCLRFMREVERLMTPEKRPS

[2] = Transepithelial transport across MDCKII parental monolayers; type: in vitro ADME, canine; details: dog, MDCK
FAAH [3] = target: T3, FAAH; experiment: Ex vivo FAAH activity in tissues of wild-type and Abcg2-/- mice after URB937; details: URB937 25 mg-kg^−1 s.c., 1 h
How it was run: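 Male Abcg2−/− mice (n = 4) and wild-type FVB littermates (n = 5), 9–13 weeks, given test compound at 25 mg-kg−1 s.c. in saline/PEG400/Tween-80 (18:1:1). Killed 1 h later; tissues homogenized in 50 mM Tris-HCl pH 7.5 with 0.32 M sucrose. FAAH assay: 37°C, 30 min, 0.05% BSA, 50 µg protein (100 µg liver), 10 µM anandamide plus [3H]-anandamide. Read-out: aqueous-phase scintillation counting; mean ± SEM.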

[4] = Plasma and tissue levels of URB937 in wild-type and Abcg2-/- mice; type: in vivo, mouse; details: 25 mg-kg^−1 s.c., mean ± SEM; for Level of URB937 in brain / Level of URB937 in kidney / Level of URB937 in liver / Level of URB937 in spinal cord: 1 h; for concentration at 1 h: mouse, plasma, sc, 25 mg-kg^−1, Level of URB937 in plasma
How it was run: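 Dosing: test compound 25 mg-kg−1 s.c. in saline/PEG400/Tween-80 (18:1:1) to Abcg2−/− (n = 4) and wild-type littermates (n = 5); killed at 1 h. Plasma obtained by cardiac puncture and spun 2000 × g. Tissue homogenates and plasma extracted with methanol/chloroform (1:2) containing internal standard. Analysis by ESI-LC/MS on a C18 column with a methanol/water gradient (0.25% acetic acid, 5 mM ammonium acetate) at m/z 377; mean ± SEM.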

human ABCG2 = target: T4, human ABCG2 (Homo sapiens, UniProt Q9UNQ0)
T4 sequence (Q9UNQ0 1-655): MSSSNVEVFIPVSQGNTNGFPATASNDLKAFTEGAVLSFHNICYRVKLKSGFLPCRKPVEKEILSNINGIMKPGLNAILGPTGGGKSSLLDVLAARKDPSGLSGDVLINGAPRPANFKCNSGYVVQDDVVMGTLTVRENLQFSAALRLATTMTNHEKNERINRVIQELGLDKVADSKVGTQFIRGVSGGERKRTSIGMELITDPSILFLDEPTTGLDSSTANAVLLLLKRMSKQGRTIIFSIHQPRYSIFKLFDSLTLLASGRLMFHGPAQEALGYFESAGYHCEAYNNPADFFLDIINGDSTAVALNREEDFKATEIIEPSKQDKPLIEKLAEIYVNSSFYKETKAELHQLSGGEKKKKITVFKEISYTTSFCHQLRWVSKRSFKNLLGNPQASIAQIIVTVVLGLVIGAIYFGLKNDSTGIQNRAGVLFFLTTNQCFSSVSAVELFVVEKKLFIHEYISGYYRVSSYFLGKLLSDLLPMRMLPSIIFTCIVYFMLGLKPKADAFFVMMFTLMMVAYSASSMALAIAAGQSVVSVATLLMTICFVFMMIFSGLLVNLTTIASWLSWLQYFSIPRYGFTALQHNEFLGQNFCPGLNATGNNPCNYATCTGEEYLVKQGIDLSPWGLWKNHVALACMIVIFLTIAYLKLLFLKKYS

COc1ccc2c3c([nH]c2c1)[C@H](CC(C)C)N1C(=O)[C@H](CCC(=O)OC(C)(C)C)NC(=O)[C@@H]1C3 [Ko143, reference compound]
inhibition of Abcg2-mediated transport of URB937 (mouse Abcg2; Ko143 1 µM, URB937 5 µM, MDCKII-Abcg2): completely inhibited | brain FAAH activity (ABCG2): dose-dependent decrease

NC(=O)c1cccc(-c2cc(OC(=O)NC3CCCCC3)ccc2O)c1 [URB937, cyclohexylcarbamic acid 3'-carbamoyl-6-hydroxybiphenyl-3-yl ester]
potency at inhibiting FAAH activity in mouse liver relative to mouse brain (FAAH [1]; mouse liver vs mouse brain): 400 times | half-maximal effective dose (ID50), liver FAAH activity (FAAH [1]; systemic administration in mice, liver): 0.1 mg/kg | FAAH activity in forebrain, hypothalamus and spinal cord (FAAH [1]; systemic administration in mice): fails to alter | efflux ratio at 4 h, 5 µM [2]: 1.5 | reduction in FAAH activity in brain and spinal cord (FAAH [3]; Abcg2^−/− mice compared to wild-type): 80% | FAAH activity in liver and kidney tissue (FAAH [3]; wild-type and Abcg2^−/− mice): nearly abolished | inhibition of FAAH activity in CNS (FAAH [3]; wild-type mice): almost no inhibition | Level of URB937 in brain ([4]; Abcg2^−/− mice): 1.15 ± 0.04 pmol/mg | Level of URB937 in kidney ([4]; Abcg2^−/− mice): 34.97 ± 0.35 pmol/mg | Level of URB937 in liver ([4]; Abcg2^−/− mice): 7.75 ± 2.3 pmol/mg | Level of URB937 in spinal cord ([4]; Abcg2^−/− mice): 0.80 ± 0.10 pmol/mg | concentration at 1 h ([4]; Abcg2^−/− mice): 6.95 ± 0.9 µM | concentration at 1 h ([4]; wild-type mice): 8.34 ± 1.7 µM | Level of URB937 in brain ([4]; wild-type mice): 0.46 ± 0.12 pmol/mg | Level of URB937 in kidney ([4]; wild-type mice): 33.88 ± 3.3 pmol/mg | Level of URB937 in liver ([4]; wild-type mice): 7.51 ± 3.1 pmol/mg | Level of URB937 in spinal cord ([4]; wild-type mice): 0.29 ± 0.04 pmol/mg | increase of relative transport ratio by over-expression vs parental cells (human ABCG2): ~10 folds | efflux ratio at 4 h, 5 µM (mouse Abcg2; mouse): 13.6 | increase of relative transport ratio by over-expression vs parental cells (mouse Abcg2; mouse Abcg2 over-expression): ~10 folds
